From ChEMBL document CHEMBL1123779, “Modifications of primaquine as antimalarials. 4. 5-Alkoxy derivatives of primaquine” (J Med Chem, 1987)

How the values were obtained:
Mus musculus [1] = test: Suppressive blood schizonticidal antimalarial activity evaluated in the trophozoite-induced Plasmodium berghei infection in mice (Mus musculus) at a dose 160 mg/kg given as no. of toxic deaths; format: functional
Summary of the method: (§1)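 Rane Laboratory mouse test with blood-induced P. berghei infection, five mice per group. Toxic deaths are deaths occurring before the 6th day postinfection.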

Plasmodium berghei [2] = test: Suppressive blood schizonticidal antimalarial activity evaluated in the trophozoite-induced Plasmodium berghei infection in mice (Mus musculus) at a dose 640 mg/kg given as number of toxic deaths; format: toxicity, organism-based; parameters: dose 640 mg/kg; conditions: in vivo; summary of the method: as §1
Mus musculus [3] = test: Suppressive blood schizonticidal antimalarial activity evaluated in the trophozoite-induced Plasmodium berghei infection in mice (Mus musculus) at a dose 40 mg/kg; format: functional; parameters: unit not given beside the values
Summary of the method: (§2)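 Run at the Rane Laboratory in mice infected with blood-induced P. berghei, five animals per group. Activity is the increase in mean survival time over untreated infected controls. A compound counts as active when treated-group MST is more than twice the control MST. Cures are mice surviving at 60 days postinfection.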

Plasmodium cynomolgi [4] = test: Cures in Plasmodium cynomolgi infected Rhesus monkeys (Macaca mulatta) on 1 mg/kg/day after 7 days; cured 1 of 1; format: functional
Mus musculus [5] = test: Suppressive blood schizonticidal antimalarial activity evaluated in the trophozoite-induced Plasmodium berghei infection in mice (Mus musculus) at a dose 20 mg/kg given as no. of cures; format: functional
Summary of the method: (§3)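 Run at the Rane Laboratory with blood-induced P. berghei infections in mice, five animals per group. A cure is a mouse surviving to 60 days postinfection. Deaths before day 6 are recorded separately as toxic deaths. Activity is scored from the increase in mean survival time over untreated controls, and counts as active when treated MST is more than twice control MST.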

Plasmodium berghei [6] = test: Blood schizonticidal activity in trophozoite-induced Plasmodium berghei infected mice (Mus musculus) at 40 mg/kg; numbers cured; format: functional; summary of the method: as §3
Mus musculus [7] = test: Suppressive blood schizonticidal antimalarial activity evaluated in the trophozoite-induced Plasmodium berghei infection in mice (Mus musculus) at a dose 80 mg/kg given as no. of cures; format: functional; summary of the method: as §3
Mus musculus [8] = test: Suppressive blood schizonticidal antimalarial activity evaluated in the trophozoite-induced Plasmodium berghei infection in mice (Mus musculus) at a dose 320 mg/kg given as no. of toxic deaths; format: functional; summary of the method: as §1
Mus musculus [9] = test: Suppressive blood schizonticidal antimalarial activity evaluated in the trophozoite-induced Plasmodium berghei infection in mice (Mus musculus) at a dose 10 mg/kg; format: functional; summary of the method: as §2
Plasmodium cynomolgi [10] = test: Cures in Plasmodium cynomolgi infected Rhesus monkeys (Macaca mulatta) on 0.316 mg/kg/day after 7 days; cured 0 of 2; format: functional
Plasmodium cynomolgi [11] = test: Cures in Plasmodium cynomolgi infected Rhesus monkeys (Macaca mulatta) on 0.1 mg/kg/day after 7 days; cured 0 of 1; format: functional
Mus musculus [12] = test: Suppressive blood schizonticidal antimalarial activity evaluated in the trophozoite-induced Plasmodium berghei infection in mice (Mus musculus) at a dose 10 mg/kg given as no. of cures; format: functional; summary of the method: as §3
Mus musculus [13] = test: Suppressive blood schizonticidal antimalarial activity evaluated in the trophozoite-induced Plasmodium berghei infection in mice (Mus musculus) at a dose 160 mg/kg given as no. of cures; format: functional; summary of the method: as §3
Mus musculus [14] = test: Suppressive blood schizonticidal antimalarial activity evaluated in the trophozoite-induced Plasmodium berghei infection in mice (Mus musculus) at a dose 5 mg/kg; format: functional; parameters: unit not given beside the values; summary of the method: as §2
Plasmodium cynomolgi [15] = test: Cures in Plasmodium cynomolgi infected Rhesus monkeys (Macaca mulatta) on 1 mg/kg/day after 7 days; cured 0 of 1; format: functional
Mus musculus [16] = test: Suppressive blood schizonticidal antimalarial activity evaluated in the trophozoite-induced Plasmodium berghei infection in mice (Mus musculus) at a dose 320 mg/kg given as number of cures; format: functional; summary of the method: as §3
Mus musculus [17] = test: Suppressive blood schizonticidal antimalarial activity evaluated in the trophozoite-induced Plasmodium berghei infection in mice (Mus musculus) at a dose 640 mg/kg given as no. of cures; format: functional; summary of the method: as §3
Plasmodium berghei [18] = test: Blood schizonticidal antimalarial activity in the trophozoite-induced Plasmodium berghei infection in mice (Mus musculus) at 20 mg/kg; format: functional; parameters: unit not given beside the values; summary of the method: as §2
Mus musculus [19] = test: Suppressive blood schizonticidal antimalarial activity evaluated in the trophozoite-induced Plasmodium berghei infection in mice (Mus musculus) at a dose 80 mg/kg; format: functional; parameters: unit not given beside the values; summary of the method: as §2
Plasmodium cynomolgi [20] = test: Cures in Plasmodium cynomolgi infected Rhesus monkeys (Macaca mulatta) on 1 mg/kg/day after 7 days; cured 2 of 2; format: functional
Plasmodium cynomolgi [21] = test: Cures in Plasmodium cynomolgi infected Rhesus monkeys (Macaca mulatta) on 10.0 mg/kg/day after 7 days; cured 1 of 1; format: functional
Mus musculus [22] = test: Suppressive blood schizonticidal antimalarial activity evaluated in the trophozoite-induced Plasmodium berghei infection in mice (Mus musculus) at a dose 2.5 mg/kg; format: functional; summary of the method: as §2
Plasmodium cynomolgi [23] = test: Cures in Plasmodium cynomolgi infected Rhesus monkeys (Macaca mulatta) on 0.316 mg/kg/day after 7 days; cured 0 of 1; format: functional
Plasmodium cynomolgi [24] = test: Cures in Plasmodium cynomolgi infected Rhesus monkeys (Macaca mulatta) on 0.1 mg/kg/day after 7 days (x7); cured 0 of 2; format: functional
Mus musculus [25] = test: Suppressive blood schizonticidal antimalarial activity evaluated in the trophozoite-induced Plasmodium berghei infection in mice (Mus musculus) at a dose 320 mg/kg; format: functional; summary of the method: as §2
Mus musculus [26] = test: Suppressive blood schizonticidal antimalarial activity evaluated in the trophozoite-induced Plasmodium berghei infection in mice (Mus musculus) at a dose 160 mg/kg; format: functional; summary of the method: as §2
Mus musculus [27] = test: Suppressive blood schizonticidal antimalarial activity evaluated in the trophozoite-induced Plasmodium berghei infection in mice (Mus musculus) at a dose 5 mg/kg given as no. of cures; format: functional; summary of the method: as §3
Mus musculus [28] = test: Suppressive blood schizonticidal antimalarial activity evaluated in the trophozoite-induced Plasmodium berghei infection in mice (Mus musculus) at a dose 80 mg/kg given as no. of toxic deaths; format: functional; summary of the method: as §1
Plasmodium cynomolgi [29] = test: Cures in Plasmodium cynomolgi infected Rhesus monkeys (Macaca mulatta) on 0.316 mg/kg/day after 7 days; cures 2 of 2; format: functional
Plasmodium cynomolgi [30] = test: Cures in Plasmodium cynomolgi infected Rhesus monkeys (Macaca mulatta) on 10.0 mg/kg/day after 7 days; format: functional, organism-based
Plasmodium cynomolgi [31] = test: Radical curative antimalarial activity against Plasmodium cynomolgi in Rhesus monkeys (Macaca mulatta) at 1 mg/kg/day over 7 days; cured 1 of 2; format: functional

SMILES | Toxic deaths (Mus musculus [1]) | Toxic deaths (Plasmodium berghei [2]) | Delta MST (Mus musculus [3]) | Cures/no. of animals (Plasmodium cynomolgi [4]) | Cures (Mus musculus [5]) | Cures (Plasmodium berghei [6]) | Cures (Mus musculus [7]) | Toxic deaths (Mus musculus [8]) | Delta MST (Mus musculus [9]) | Cures/no. of animals (Plasmodium cynomolgi [10]) | Cures/no. of animals (Plasmodium cynomolgi [11]) | Cures (Mus musculus [12]) | Cures (Mus musculus [13]) | Delta MST (Mus musculus [14]) | Delta MST (Plasmodium berghei [18]) | Delta MST (Mus musculus [19]) | Cures/no. of animals (Plasmodium cynomolgi [20]) | Delta MST (Mus musculus [22]) | Cures/no. of animals (Plasmodium cynomolgi [24]) | further results
CCOc1c(OC)cc(NC(C)CCCN)c2ncccc12 (configuration not stated) | 3 | 5 | 0.3 |  |  |  |  |  |  |  |  |  |  |  |  |  |  |  |  | 
CCCCC(C)Oc1c(OC)cc(NC(C)CCCN)c2ncc(C)cc12 (configuration not stated) | 5 | 5 |  | 1 | 2 | 3 | 1 | 5 | 6.1 |  |  |  |  |  |  |  |  |  |  | 
COc1cc(NC(C)CCCN)c2nccc(C)c2c1OCCCCCCOc1ccccc1 (configuration not stated) |  | 2 |  | 1 | 4 | 5 | 4 | 2 |  | 0 | 0 | 2 | 2 | 7.3 |  |  |  |  |  | 
CCCCCCCCCCCCOc1c(OC)cc(NC(C)CCCN)c2nccc(C)c12 (configuration not stated) |  |  | 6.4 |  |  |  |  |  | 2 |  | 0 |  | 4 |  | 3.2 | 7.6 |  |  |  | Cures/no. of animals (Plasmodium cynomolgi [15]): 0; Cures (Mus musculus [16]): 5; Cures (Mus musculus [17]): 5
COc1cc(NC(C)CCCN)c2nccc(C)c2c1OCC1CCCCC1 (configuration not stated) |  | 5 |  |  | 4 | 3 | 1 | 4 |  |  | 0 | 1 |  | 7.8 |  |  | 2 | 9.2 |  | Cures/no. of animals (Plasmodium cynomolgi [21]): 1; Cures/no. of animals (Plasmodium cynomolgi [23]): 0
CCCCCCCCOc1c(OC)cc(NC(C)CCCN)c2ncccc12 (configuration not stated) |  | 1 | 6.7 |  |  |  |  |  |  |  |  |  |  |  | 2.9 | 8.1 | 2 |  | 0 | Delta MST (Mus musculus [25]): 6.3; Delta MST (Mus musculus [26]): 12.1; Cures/no. of animals (Plasmodium cynomolgi [23]): 0
COc1cc(NC(C)CCCN)c2nccc(C)c2c1OCCCCOc1ccccc1 (configuration not stated) | 5 | 5 |  |  | 5 | 5 |  | 5 | 10.2 |  |  |  |  |  |  |  |  | 8 | 0 | Cures (Mus musculus [27]): 1; Toxic deaths (Mus musculus [28]): 5
COc1cc(NC(C)CCCN)c2nccc(C)c2c1OC1CCCC1 (configuration not stated) | 5 | 5 |  |  | 1 | 2 | 1 | 5 | 6.9 |  |  |  |  | 6.9 |  |  | 2 | 6.1 | 0 | Cures/no. of animals (Plasmodium cynomolgi [29]): 2; Cures/no. of animals (Plasmodium cynomolgi [30]): Toxic
CCCCCCCCCOc1c(OC)cc(NC(C)CCCN)c2nccc(C)c12 (configuration not stated) |  |  |  | 1 | 3 | 5 | 5 |  |  | 0 |  | 2 | 4 | 9.7 |  |  |  | 7.9 | 0 | Cures/no. of animals (Plasmodium cynomolgi [30]): Toxic; Cures (Mus musculus [16]): 4; Cures (Mus musculus [17]): 4
COc1cc(NC(C)CCCN)c2ncccc2c1 (configuration not stated) [PRIMAQUINE] | 2 | 5 | 5 |  |  |  |  | 5 |  | 0 |  |  |  |  | 4 | 9.4 |  |  | 0 | Cures/no. of animals (Plasmodium cynomolgi [31]): 1
